Source: PubChem (Broad Institute)
CFTR F508del cor: correctors of CFTR F508del function in bronchial epithelial cells. CFBE cells, YFP halide quenching; stimulated with forskolin plus potentiator P3; % fluorescence drop versus neutral controls. activity (quench increase), % at 7.58 µM. hit rate 0.36% among 350,000. AID 720511;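 active = mean added fluorescence quench of at least 8% versus neutral control, with both replicates also reaching 8%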;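 also: cells transiently co-express mutant CFTR-F508del with the halide-sensitive YFP; corrector assay measuring rescue of mutant channel to the surface after 24 h compound exposure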
EWS-Fli inh: blocks EWS/Fli oncoprotein-driven transcription; A673 NR0B1-luciferase reporter, viability-normalised; inhibition, % at 12.6 µM; hit rate 0.67% among 350,000; AID 651661;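 active = mean inhibition of at least 50% after viability correction, with every replicate also passing that limit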;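 also: firefly luciferase signal divided by Alamar Blue viability fluorescence both relative to DMSO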
FN deposit inh: fibronectin deposition inhibition; AH1F fibroblasts, Alexa488-fibronectin deposition fluorescence, overnight; inhibition, % at 12.6 µM; hit rate 0.086% among 350,000; AID 743247;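 active = mean inhibition across replicates of 30% or more, regardless of how many single replicates reach that level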
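Assay system: AH1F fibroblasts / Quantity: 10000 cells per well / Medium: DMEM plus 2% serum, read in PBS / Reagent: labelled fibronectin 24 nM / Dosing: single dose, pinned / Times: 1 h cell attachment, overnight exposure to compound and label / Signal: fluorescence, ex 485 nm, em 525 nm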
PGC1a acetyl inh: PGC1a acetylation modulation, inhibitor mode. U2OS PGC1a acetylation, AlphaScreen anti-acetyl-lysine; with virally co-expressed GCN5 acetyltransferase. inhibition, % at 15.6 µM. hit rate 0.17% among 350,000;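 active = every replicate shows inhibition of at least 40%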
HIV Env fusion: blocks HIV Env-driven cell-cell fusion; HeLa-JRFL Env/CEM21 cell fusion, luciferase; inhibition, % at 12.3 µM; hit rate 1.1% among 360,000; AID 651610;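 active = mean replicate inhibition score of at least 50 and every replicate individually at or above 50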
PAX8 reporter: lowers PAX8-driven luciferase in RMG-I cells | hit rate 1.2% among 360,000 | inhibition, % at 12.6 µM | RMG-I TPO-luciferase reporter, SteadyGlo, 24 h;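 active = mean replicate inhibition at least 60% with every replicate also reaching 60%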;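 also: luciferase light reporting Pax8 driven TPO promoter activity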
Of the large screens only hits and unclear results are named; the others gave an inactive call; ! = repeats disagree; [ ] = another dose, or the depositor's remark. Most compounds without a hit are left out; they make up all but 2.3% or so of the library.

COc1ccc(Cl)cc1C(=O)NNC(=O)c1cccc(S(=O)(=O)N(C)C)c1	FN deposit inh 31 (no result: CFTR F508del cor, EWS-Fli inh, PGC1a acetyl inh)
O=C(CC1CC1)N[C@@H]1CC[C@H](CCNS(=O)(=O)c2ccc(Cl)cc2)O[C@H]1CO	PGC1a acetyl inh 64
CN(C)CCCNC(=O)C[C@H]1C=C[C@H](NS(=O)(=O)c2ccccc2)[C@@H](CO)O1	none (no result: FN deposit inh)
CN1CCN(C(=O)CCN2C(=O)/C(=C\c3ccc(Cl)cc3)SC2=S)CC1	none (no result: CFTR F508del cor, EWS-Fli inh, FN deposit inh, HIV Env fusion, PAX8 reporter)
CC1(Oc2ccc3ccccc3c2)CCN(Cc2cccn2-c2nccs2)C1 (stereo not drawn)	HIV Env fusion 70.2 (no result: PGC1a acetyl inh)
COC(=O)C[C@@H]1C[C@H]2c3cc(NS(=O)(=O)c4cccc(OC)c4)ccc3O[C@H]2[C@@H](CO)O1	HIV Env fusion 60[16.7 µM] (no result: FN deposit inh)
O=C(CCn1c(=O)[nH]c2ccccc2c1=O)N1CCN(c2cccc(C(F)(F)F)c2)CC1	none (no result: CFTR F508del cor, EWS-Fli inh)
O=C(Cc1ccccc1)N1CC2(C1)[C@H](c1ccccc1)[C@H](CO)N2C(=O)c1cccnc1	none (no result: FN deposit inh, HIV Env fusion)
COC(=O)Cn1c(=O)c(C(=O)CCl)c(N)n(Cc2ccccc2)c1=O	EWS-Fli inh inconclusive, PAX8 reporter 63
CCCNC(=O)N1CC(=O)N2[C@H](CO)[C@@H](c3ccc(C#Cc4cccc(F)c4)cc3)[C@H]2C1	none (no result: FN deposit inh, HIV Env fusion)
Cc1cccc(Nc2nc(N)c([N+](=O)[O-])c(NCc3ccco3)n2)c1	none (no result: PGC1a acetyl inh, HIV Env fusion)
CCCCCCCCN1C(=O)[C@@H](CC(=O)N2CCC(c3ccccc3)CC2)C[C@@]2(C(=O)OC)C1=C[C@H](C(C)(C)C)O[C@@H]2C	none (no result: PGC1a acetyl inh)
CC(=O)N1CC2(C1)[C@H](c1ccc(-c3cccc(F)c3)cc1)[C@H](CO)N2CC1CCCC1	none (no result: FN deposit inh, HIV Env fusion, PAX8 reporter)
CC1(C)CC(NC(=O)c2ccccc2)CC(C)(C)N1	none (no result: PGC1a acetyl inh)
Oc1ccc(CCNc2c3ccccc3nc3ccccc23)cc1O	EWS-Fli inh 70.5 (no result: PGC1a acetyl inh)
C[C@@H]1CN([C@H](C)CO)C(=O)c2cc(NS(=O)(=O)c3ccc(Cl)cc3)ccc2O[C@@H](C)CCCCO[C@H]1CN(C)Cc1ccc(C(F)(F)F)cc1	EWS-Fli inh 62, PAX8 reporter 99
COc1cccc(C#Cc2ccc([C@@H]3[C@@H](C#N)N(C(=O)C4CCCCC4)[C@H]3CO)cc2)c1	PAX8 reporter 77
Cc1cccc(S(=O)(=O)N2CCCCN3[C@H](CO)[C@@H](c4ccc(C#CC(C)C)cc4)[C@H]3C2)c1	none (no result: FN deposit inh, HIV Env fusion)
O=C(C[C@H]1CC[C@H](NC(=O)NC2CCCC2)[C@@H](CO)O1)NCc1ccc(F)cc1	none (no result: FN deposit inh)
COc1ccc(NC(=O)CN2C(=O)NC3(CCCCCCC3)C2=O)cc1	none (no result: PGC1a acetyl inh)
Fc1ccc(CN2[C@@H]3CN(CC(F)(F)F)C[C@H]2C3c2ccc(Br)cc2)cc1 (stereo partly drawn)	none (no result: CFTR F508del cor, EWS-Fli inh, PGC1a acetyl inh, HIV Env fusion, PAX8 reporter)
Cn1c(C(=O)N2CCN(c3nc4ccccc4s3)CC2)cc2sccc21	HIV Env fusion 71 (no result: CFTR F508del cor, EWS-Fli inh, PAX8 reporter)
COC(=O)[C@@]1(Cc2ccccc2)[C@H]2C(=O)N(Cc3ccccc3)C(=O)[C@H]2[C@H]2CN=C(SCc3ccccc3)N21	HIV Env fusion 76
O=S(=O)(N[C@@H]1CC[C@H](CCNS(=O)(=O)c2ccccc2Cl)O[C@@H]1CO)c1ccccc1	none (no result: FN deposit inh)
O=c1oc2ccccc2c(Nc2cc3ccccc3cc2O)c1[N+](=O)[O-]	CFTR F508del cor 8.5
COc1ccc(C(=O)c2ccc(OC)c(OC)c2)cc1OC	none (no result: CFTR F508del cor, EWS-Fli inh, PGC1a acetyl inh)
Cc1ccc(-c2cc3c(nn2)-c2ccccc2C3=O)cc1	EWS-Fli inh 84, HIV Env fusion inconclusive, PAX8 reporter 79
COc1cccc(NC(=O)N2C[C@@H](O)COC[C@@H]3O[C@H](CC(=O)NC4Cc5ccccc5C4)CC[C@H]32)c1	none
O=C(NNC(=O)C12CC3CC(CC(C3)C1)C2)c1ccccc1F	PAX8 reporter 81
C[C@@H]1CCCCO[C@H](CN(C)Cc2ccc(C(F)(F)F)cc2)[C@@H](C)CN([C@@H](C)CO)C(=O)c2cc(NS(=O)(=O)c3ccc(F)cc3)ccc2O1	PAX8 reporter 103
C[C@@H]1CCCCO[C@H](CN(C)Cc2ccncc2)[C@@H](C)CN([C@@H](C)CO)C(=O)c2cc(NS(=O)(=O)c3cccs3)ccc2O1	none (no result: FN deposit inh, PAX8 reporter)
C[C@@H]1CCCCO[C@H](CN(C)Cc2ccc(C(F)(F)F)cc2)[C@@H](C)CN([C@H](C)CO)C(=O)c2cc(NS(=O)(=O)c3ccc(Cl)cc3)ccc2O1	none
CC1(C)CC(Nc2ccc(Nc3ccccc3)cc2)CC(C)(C)N1	PAX8 reporter 69 (no result: PGC1a acetyl inh)
C#CCN(C[C@H]1[C@H](OC(=O)Nc2cccs2)[C@H](OC(=O)Nc2cccs2)C[C@H]2C(=O)N(c3ccccc3)C(=O)[C@@H]12)S(=O)(=O)c1ccc(C)cc1	none (no result: FN deposit inh)
C[C@@H]1CN([C@H](C)CO)S(=O)(=O)c2ccc(C#Cc3cccc(F)c3)cc2O[C@@H]1CN(C)C(=O)CN1CCOCC1	HIV Env fusion 81!
COCC(=O)Nc1ccc2c(c1)C(=O)N(C)[C@H]1CC[C@H](CC(=O)N3CCc4ccccc4C3)O[C@H]1CO2	none
